{"data": "Measured values gathered from unrelated publications", "target": "Serine/threonine-protein kinase 38 (STK38, Homo sapiens, UniProt Q15208)", "note": "Protocols differ between the studies behind these lines."}
{"Compound": "CCN1CCN(Cc2ccc(C(=O)Nc3ccc(C)c(Oc4ccc5c(c4)CC(=O)N5)c3)cc2C(F)(F)F)CC1", "observed": "binding", "method": "competition with immobilised ligand", "tested at": "1 µM", "remaining binding [%]": 100}
{"Compound": "CN(C)c1ncc(F)c(-c2cnn3ncccc23)n1", "observed": "binding", "tested at": "1 µM", "remaining binding [%]": 90}
{"Compound": "C[C@@H](c1ccc(-n2cnc3c(N)ncnc32)cc1)N1CCc2nn(C)c(Cc3ccccc3)c2C1=O", "observed": "binding", "method": "competition with immobilised ligand", "tested at": "0.1 µM", "remaining binding [%]": 71}
{"Compound": "O=C(NCCCN1CCOCC1)c1ccc(Nc2nccc(-c3cc4ccccc4s3)n2)cc1", "observed": "binding", "method": "competition with immobilised ligand", "tested at": "1 µM", "remaining binding [%]": 66}
{"Compound": "c1cncc(-c2cccc(Nc3nccc(NC4CCCCC4)n3)c2)c1", "observed": "binding", "method": "competition with immobilised ligand", "tested at": "10 µM", "remaining binding [%]": 89}
{"Compound": "O=C(NCCCN1CCOCC1)c1ccc(Nc2ncc(Cl)c(-c3ccc(Cl)s3)n2)cc1", "observed": "binding", "method": "competition with immobilised ligand", "tested at": "1 µM", "remaining binding [%]": 76}
{"Compound": "Cn1nc(C(F)(F)F)cc1-c1cnc(N2CCc3cc(S(=O)(=O)Nc4c(F)cc(Cl)cc4F)cc(N4CCCC4=O)c32)nc1", "observed": "cell-free assay", "method": "competition with immobilised ligand", "tested at": "1 µM", "remaining binding [%]": 97}
{"Compound": "Nc1ncc2c(n1)-c1c([nH]c3ccc(C#CC4CC4)cc13)CCCC2", "observed": "binding", "method": "competition with immobilised ligand", "tested at": "1 µM", "remaining binding [%]": 87}
{"Compound": "Cc1nc(N2CC[C@@H](O)C2)ncc1-c1cc(C(F)(F)F)cc2[nH]ncc12", "observed": "binding", "method": "competition with immobilised ligand", "tested at": "1 µM", "remaining binding [%]": 95}
{"Compound": "O=C(Nc1c[nH]nc1C(=O)NC1CCNCC1)c1cc(F)cc(F)c1", "observed": "binding", "method": "competition with immobilised ligand", "tested at": "1 µM", "remaining binding [%]": 97}
{"Compound": "COc1cnc(Nc2cccc(S(N)(=O)=O)c2)nc1N1CCN(c2ccccc2)C(=O)C1", "observed": "binding", "method": "competition with immobilised ligand", "tested at": "1 µM", "remaining binding [%]": 84}
{"Compound": "C[C@H]1CCN(c2nccc(-c3cnn4ncccc34)n2)C1", "observed": "binding", "tested at": "1 µM", "remaining binding [%]": 93}
{"Compound": "Cc1cnc(Nc2ccc(C(=O)N3CCC(N4CCCC4)CC3)cc2)nc1-c1cc2ccccc2s1", "observed": "binding", "method": "competition with immobilised ligand", "tested at": "1 µM", "remaining binding [%]": 79}
{"Compound": "Cc1cc(-n2nc(Cc3cc(F)cc(C(F)(F)F)c3)nc2C)ccc1C(N)=O", "observed": "cell-free assay", "method": "competition with immobilised ligand", "tested at": "1 µM", "remaining binding [%]": 83}
{"Compound": "CN(C)c1nccc(-c2cnn3ncccc23)n1", "observed": "binding", "tested at": "1 µM", "remaining binding [%]": 74}
{"Compound": "COc1ccc2c(O[C@@H]3C[C@H]4C(=O)N[C@]5(C(=O)O)CC5/C=C\\CCCCC[C@H](NC(=O)OC5CCCC5)C(=O)N4C3)cc(-c3csc(NC(=O)C(C)C)n3)nc2c1C (stereo partly drawn)", "observed": "cell-free assay", "method": "competition with immobilised ligand", "tested at": "1 µM", "remaining binding [%]": 50}
{"Compound": "CN(CCCC(F)(F)F)c1nccc(-c2cnn3ncccc23)n1", "observed": "binding", "tested at": "1 µM", "remaining binding [%]": 100}
{"Compound": "CCS(=O)(=O)c1cc2cc(C[C@@](O)(CC(C)(C)c3ccc(F)cc3C(N)=O)C(F)(F)F)[nH]c2cn1", "observed": "cell-free assay", "method": "competition with immobilised ligand", "tested at": "1 µM", "remaining binding [%]": 76}
{"Compound": "c1cnn2ncc(-c3ccnc(N4CCC45COC5)n3)c2c1", "observed": "binding", "tested at": "1 µM", "remaining binding [%]": 87}
{"Compound": "CCOCCn1cc(C(=O)Nc2ccc(-n3nc(-c4cccnc4)cc3C(F)(F)F)cn2)ccc1=O", "observed": "cell-free assay", "method": "competition with immobilised ligand", "tested at": "1 µM", "remaining binding [%]": 91}
{"Compound": "N[C@H]1CCN(c2nccc(-c3cnn4ncccc34)n2)C1", "observed": "binding", "tested at": "1 µM", "remaining binding [%]": 100}
